Source: PMC7651632 (RSC Medicinal Chemistry, 2020)
Entries after “also recorded” stand apart in the source; their conditions may differ.

Key:
[1] = test system: L. mexicana axenic amastigotes; test: Primary screen against axenic amastigotes, single concentration; format: cell-based, Leishmania mexicana; details: 50 μM, in duplicate, inhibition of amastigote proliferation
Procedure, shortened: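 Run in a 96-well format against mammalian-stage L. mexicana axenic amastigotes. Each test compound was tested at a single 50 μM in duplicate, with inhibition of amastigote proliferation as the read-out. Amphotericin B served as positive control, and plate robustness was judged by Z′ factor.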

[2] = test system: axenic L. mexicana amastigotes; test: Secondary dose response screen against axenic amastigotes; format: cell-based, Leishmania mexicana; details: 50 µM to 0.21 µM, 24 h + 24 h alamarBlue, 33 °C
[3] = test system: L. mexicana amastigotes within macrophage host (RAW 267.4); test: Infected cell assay: screening against infected macrophages; format: cell-based, Leishmania mexicana; details: 24 h
RAW 267.4 macrophages = test: Cytotoxicity screening against RAW267.4 macrophages; format: cell-based, Mus musculus
Procedure, shortened: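 Only compounds retained after the axenic amastigote dose-response screen were tested. Host RAW 267.4 macrophages were used. […] Selectivity index is macrophage ED50 divided by axenic amastigote ED50.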

SMILES	% inhibition Primary screen [1]	also measured
CC1(C)CC[C@]2(C(=O)O)CC[C@]3(C)C(=CC[C@@H]4[C@@]5(C)CC[C@H](O)C(C)(C)[C@@H]5CC[C@]43C)[C@@H]2C1 [IVL-8, Oleanolic acid]	fell below the threshold; also recorded: deselected	
CC1(C)CC[C@]2(C(=O)O)CC[C@]3(C)C(=CCC4[C@@]5(C)CC[C@H](O[C@@H]6O[C@H](CO)[C@@H](O)[C@H](O)[C@H]6O[C@@H]6O[C@H](CO)[C@@H](O)[C@H](O)[C@H]6O)[C@@](C)(CO)C5CC[C@]43C)[C@@H]2C1 (some centres unmarked) [IVL-14, hederoside F]	fell below the threshold; also recorded: did not reach this cut-off	
CC1(C)CC[C@]2(CO)CC[C@]3(C)C(=CC[C@@H]4[C@@]5(C)CC[C@@H]6O[C@H]([C@H](O)[C@@H](O)[C@@H](O)CO)OC[C@@]6(C)[C@@H]5CC[C@]43C)[C@@H]2C1 [IVL-80, Anemoclemoside A2]		AMA ED50 - effective dose to kill 50% of axenic L. mexicana amastigotes [2]: >50 µM
C[C@@H]1O[C@@H](O[C@H]2[C@H](O)[C@@H](O)[C@H](OC[C@H]3O[C@@H](OC(=O)[C@]45CCC(C)(C)C[C@H]4C4=CC[C@@H]6[C@@]7(C)CC[C@H](O[C@@H]8OC[C@H](O)[C@H](O)[C@H]8O)[C@@](C)(CO)[C@@H]7CC[C@@]6(C)[C@]4(C)CC5)[C@H](O)[C@@H](O)[C@@H]3O)O[C@@H]2CO)[C@H](O)[C@H](O)[C@H]1O [IVL-15, hederacoside D]	inactive	
CC1(C)CC[C@]2(C(=O)O)CC[C@]3(C)C(=CC[C@@H]4[C@@]5(C)CC[C@H](OC(=O)CCC(=O)O)[C@@](C)(COC(=O)CCC(=O)O)[C@@H]5CC[C@]43C)[C@@H]2C1 [IVL-1, hederagenin disuccinate]		InMAC ED50 - effective dose to kill 50% of amastigotes within macrophage host (RAW 267.4) [3]: not active; SI - selectivity index, RAW ED50/AMA ED50 (RAW 267.4 macrophages; RAW 267.4 macrophages versus axenic L. mexicana amastigotes): > 43.5; RAW ED50 - effective dose to kill 50% of host macrophage (RAW 267.4) (RAW 267.4 macrophages; toxicity study, 100 µM to 0.41 µM, 24 h): >100 µM
CC1(C)CC[C@]2(C(=O)O)CC[C@]3(C)C(=CC[C@@H]4[C@@]5(C)CC[C@H](O)[C@@](C)(CO)[C@@H]5CC[C@]43C)[C@@H]2C1 [IVL-7, hederagenin]	< 95%	
